Folding enthalpy and Tm data for 37 sequences are collected here from the array DNA melting data of Ke et al. (doi:10.1101/2024.01.08.574731).

Series [1] is described as follows: folding enthalpy; higher = less favourable; fluorescence melt of hairpins on a sequencing array, two-state fit. The following applies: sodium 0.088 M. The procedure, abridged: (§1)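 To match UV melts, fitted temperatures were raised by 9.35 °C. These fits were bootstrapped two-state models that gave melting temperature and folding enthalpy, combined by inverse variance over four replicates. The input was normalised Cy3 fluorescence of library hairpins with annealed Cy3 and quencher oligos on a sequenced MiSeq flow cell, imaged in 50 mM Na-HEPES pH 8.0, 25 mM NaCl in 2.5 °C steps up to 60 °C.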

Series [2] can be described thus: melting temperature; fluorescence melt of hairpins on a sequencing array, two-state fit, raised by 9.35 °C to match UV melts. The following applies: sodium 0.088 M. The procedure, abridged: as §1

With GGCGGACGAAAGTCGCC (((.(((....)))))), in series [1], the folding enthalpy is -28.2 kcal/mol. Moreover, in series [2], the Tm stood at 68.5 °C.
On the same counts, the results for GGCCAGTCGAAAGACGCC (((..(((....)))))) are -18.2 kcal/mol and 50.1 °C.
On the same counts, the results for GCAGCAGGAAACTGCTAC (.(((((....))))).) are -13.4 kcal/mol and 44.7 °C.
Take GGCTGAGGAAACTCAACC ((.((((....)))).)): the folding enthalpy in series [1] is -32.5 kcal/mol. For the same sequence, in series [2], the Tm amounted to 41.2 °C.
Take GGACTAGGAAACTAGTCC (((((((....))))))): the folding enthalpy in series [1] was -44 kcal/mol. The Tm in series [2] was 61.5 °C.
On the same counts, the results for GTTCGGGGAAACCTGAAC ((((.((....)).)))) are -38.9 kcal/mol and 49.9 °C.
On the same counts, the results for GATCTCGAGGGAGATC ((((((....)))))) are -19.9 kcal/mol and 51.7 °C.
GATTGCGAAAGCATTATC ((((((....)))..))): the folding enthalpy in series [1] is -11.2 kcal/mol. Also, in series [2], the Tm was 26.6 °C.
On the same counts, the results for GGCGCCTCGAAAGAGGCC (((..(((....)))))) are -8.15 kcal/mol and 50.5 °C.
On the same counts, the results for GGCTGAACGAAAGTTGCC (((..(((....)))))) are -24.6 kcal/mol and 46.9 °C.
On the same counts, the results for GTTGGGGGAAACCCTAGC (.(.(((....))).).) are -9.75 kcal/mol and 24.6 °C.
With GACTTTCCGAAAGGAGTC (((..(((....)))))), in series [1], the folding enthalpy is -13 kcal/mol. Also, the Tm in series [2] amounted to 29.6 °C.
GGTGAGGGAAACCTCACC (((((((....))))))): in series [1], the folding enthalpy was -43.2 kcal/mol. In addition, the Tm in series [2] is 67.5 °C.
The corresponding values for GAGGGCGCGAAAGCGCTC (((..(((....)))))) are -7.69 kcal/mol and 42.5 °C.
On the same counts, the results for GACTCCCGAAAGGGGGTC (((.(((....))).))) are -33.4 kcal/mol and 63.7 °C.
Take CGATGGAAACATCG (((((....))))): the folding enthalpy in series [1] was -23.9 kcal/mol. Moreover, the Tm in series [2] amounted to 52.6 °C.
Take GGGTATGGAAACACACCC ((((.((....)).)))): the folding enthalpy in series [1] is -29.8 kcal/mol. For the same sequence, the Tm in series [2] came out at 42.8 °C.
In the case of GTTTAACGAAAGTTTAAC (((.(((....))).))), the folding enthalpy in series [1] was -23.4 kcal/mol. In addition, in series [2], the Tm was 36.2 °C.
On the same counts, the results for GCCAGCGGAAACACCGGC (((.(.(....).).))) are -10.2 kcal/mol and 27.6 °C.
The corresponding values for GATCATGGGAATGATC ((((((....)))))) are -36.8 kcal/mol and 51.8 °C.
On the same counts, the results for GTTTACGGAAACGCAAAC ((((.((....)).)))) are -27.7 kcal/mol and 37.3 °C.
For GGGGATCGAAAGATGCCC (((.(((....))).))), the folding enthalpy in series [1] is -48.8 kcal/mol. Further, in series [2], the Tm turned out to be 59.4 °C.
Turning to GCTGACGAAAGTCCAAGC ((((((....)))..))), the folding enthalpy in series [1] was -16.5 kcal/mol. Also, in series [2], the Tm came to 43.5 °C.
Consider GCGTATACGAAAGTACGC (((..(((....)))))), for which, in series [1], the folding enthalpy is -35.4 kcal/mol. Moreover, the Tm in series [2] came to 51.6 °C.
Consider GAAACGCGAAAGCGTTC (((.(((....)))))), for which the folding enthalpy in series [1] is -8.94 kcal/mol. In addition, in series [2], the Tm turned out to be 50.6 °C.
The corresponding values for GGTAGTGGAAACACCACC (((.(((....))).))) are -20.8 kcal/mol and 40 °C.
Turning to GATCCAAAGTGGATC ((((((...)))))), the folding enthalpy in series [1] was -30.9 kcal/mol. The Tm in series [2] stood at 48.8 °C.
Regarding GATCCCGCTGGGATC ((((((...)))))), the folding enthalpy in series [1] is -37.4 kcal/mol. The Tm in series [2] is 63.2 °C.
As for GATCGGAGTTCCGATC ((((((....)))))), the folding enthalpy in series [1] is -37.8 kcal/mol. Moreover, the Tm in series [2] was found to be 56.7 °C.
For GGGTAACGAAAGTTGCCC (((.(((....))).))), the folding enthalpy in series [1] is -49.4 kcal/mol. For the same sequence, in series [2], the Tm was found to be 59.6 °C.
On the same counts, the results for GCCAGGCGAAAGCTTCGC ((.(.((....)).).)) are -8.82 kcal/mol and 40.5 °C.
On to GAATAGACGAAAGTCTTC (((..(((....)))))), for which, in series [1], the folding enthalpy is -11.8 kcal/mol. In series [2], the Tm came out at 26.1 °C.
On the same counts, the results for GGCGCCGAAAGGCTGCC ((((((....))).))) are -19.4 kcal/mol and 67.1 °C.
As to GCTGTGCGAAAGCAAGC (((.(((....)))))), the folding enthalpy in series [1] is -21.5 kcal/mol. Moreover, in series [2], the Tm is 51.8 °C.
The corresponding values for GATCGACCTTCGATC ((((((...)))))) are -35.6 kcal/mol and 51 °C.
For GCGGATGGAAACATTCGC (((.(((....))).))), in series [1], the folding enthalpy was -43.5 kcal/mol. Also, the Tm in series [2] was found to be 55.1 °C.
With GCGGGGCGAAAGCTACGC (((..((....))..))), the folding enthalpy in series [1] was -27.3 kcal/mol. For the same sequence, the Tm in series [2] was determined as 68.6 °C.
